Source: PubChem
The list is not random: actives were taken first. Their share in the collection is about 4.7%.
697 NFkB inh: inhibitors of the PMA/ionomycin-induced NF-kB reporter in 697 B cells; 697 B-cell NF-kB luciferase reporter, 16 h; inhibition, % at 4 µM; hit rate 0.33% among 330,000; AID 435022; in the data active = inhibition above about 35%
VIM-2 inhibitor: blocks Pseudomonas aeruginosa VIM-2 metallo-beta-lactamase | purified VIM-2, nitrocefin hydrolysis, epi-absorbance fluorescence | AID 1527 | inhibition, % at 5.6 µM | hit rate 0.89% among 290,000;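 active = inhibition above the mean of all tested compounds plus 3 SD, cutoff set per screening run, cut at about 7.5% in these data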;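 note: red hydrolysis product quenches plate fluorescence so inhibitors raise well fluorescence; 0% = enzyme with DMSO and 100% = DMSO without enzyme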
Mdm2-MdmX inh: inhibitors of human Mdm2/MdmX interaction; O15151+Q00987; SaOS-2 split-luciferase Mdm2/MdmX complementation, luminescence; hit rate 3% among 330,000; inhibition, % at 8 µM;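 active = inhibition of at least 50% at 8 µM in the primary screen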
Target sequence (O15151 whole entry, looked up): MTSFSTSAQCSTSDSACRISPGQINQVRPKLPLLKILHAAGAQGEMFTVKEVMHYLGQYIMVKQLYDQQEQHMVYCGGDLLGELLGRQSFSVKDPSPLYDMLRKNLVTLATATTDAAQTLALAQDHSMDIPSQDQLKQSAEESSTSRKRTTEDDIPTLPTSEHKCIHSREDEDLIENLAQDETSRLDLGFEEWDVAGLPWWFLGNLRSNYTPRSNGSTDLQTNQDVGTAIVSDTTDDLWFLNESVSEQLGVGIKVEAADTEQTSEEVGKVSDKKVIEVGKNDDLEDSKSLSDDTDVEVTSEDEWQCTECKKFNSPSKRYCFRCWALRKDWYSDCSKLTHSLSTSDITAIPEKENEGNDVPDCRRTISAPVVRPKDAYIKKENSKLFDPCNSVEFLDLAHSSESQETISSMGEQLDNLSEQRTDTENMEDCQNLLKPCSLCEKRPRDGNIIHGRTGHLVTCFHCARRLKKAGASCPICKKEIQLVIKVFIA
Target sequence (Q00987 whole entry, looked up): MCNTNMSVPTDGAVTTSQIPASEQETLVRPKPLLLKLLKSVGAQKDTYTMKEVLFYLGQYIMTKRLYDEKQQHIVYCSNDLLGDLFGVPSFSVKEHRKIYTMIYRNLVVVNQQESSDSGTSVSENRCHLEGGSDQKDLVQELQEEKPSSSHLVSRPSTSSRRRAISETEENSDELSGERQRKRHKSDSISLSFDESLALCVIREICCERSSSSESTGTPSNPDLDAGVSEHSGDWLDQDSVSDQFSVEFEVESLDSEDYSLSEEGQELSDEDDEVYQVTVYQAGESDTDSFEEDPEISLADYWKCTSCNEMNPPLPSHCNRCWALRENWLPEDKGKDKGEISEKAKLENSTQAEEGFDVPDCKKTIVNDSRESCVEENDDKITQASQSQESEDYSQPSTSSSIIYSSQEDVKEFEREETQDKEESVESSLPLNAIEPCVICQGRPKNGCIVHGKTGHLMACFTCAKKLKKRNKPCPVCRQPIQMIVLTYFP
Jurkat NFkB inh: lowers PMA/ionomycin-induced NF-kB signal in Jurkat cells | PMA/ionomycin-induced NF-kB luciferase reporter, luminescence | inhibition, % at 4 µM | hit rate 0.53% among 330,000; in the data active = inhibition above about 50%
aSyn UTR inh: MLPCN primary screen, SNCA 5' untranslated region | inhibition, % (tested at 7.5 µM) | alpha-synuclein 5'UTR reporter, inhibitor activity | hit rate 0.82% among 300,000; in the data active = inhibition above about 60%;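 note: H4 neuroglioblastoma cells stably carrying SNCA 5'UTR luciferase fusion; 0% = DMSO wells and 100% = positive control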
IMP-1 inh: inhibitors of Pseudomonas aeruginosa IMP-1 metallo-beta-lactamase; purified IMP-1, nitrocefin hydrolysis, epi-absorbance fluorescence; inhibition, % at 5.6 µM; hit rate 0.45% among 290,000; AID 1556;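 active = inhibition above the mean plus 3 SD of all compounds in the same screening run, cut at about 4.5% in these data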;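 note: 0% = IMP-1 with DMSO and 100% = DMSO wells lacking enzyme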
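Assay system: purified IMP-1; Quantity: IMP-1 0.2 nM before substrate addition; Medium: HEPES buffer pH 7.1 with ZnSO4 and Brij 35; Incubation: 15 min enzyme–compound preincubation, then 25 min nitrocefin reaction, 25 °C; Signal: fluorescence quenching readout, ex 480/em 530 nm; Controls: DMSO with and without IMP-1; Repeats: singlicate testing.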
Mdm2 MdmX conf: human Mdm2/MdmX binding inhibition, confirmed. shares compounds with Mdm2-MdmX inh. luminescent assay. inhibition, % at 8 µM. hit rate 55% among 10,000; in the data active = inhibition above about 40%
FLuc counter: full-length luciferase inhibition in Mdm2/MdmX counter-screen. SaOS-2 full-length luciferase counterscreen, luminescence. shares compounds with Mdm2-MdmX inh. hit rate 77% among 6,200. inhibition, % at 8 µM. AID 504607;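 active = mean inhibition at 8 µM reaching about 37%, which flags the compound as non-specific, limit read from the data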;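 note: p53-null SaOS-2 cells with luciferase driven by a doxycycline-inducible promoter; compound on cells about two nights before reading with doxycycline added after day one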
* hit, by the source's call; . = no result shown.

SMILES	697 NFkB inh	VIM-2 inhibitor	Mdm2-MdmX inh	Jurkat NFkB inh	aSyn UTR inh	IMP-1 inh	Mdm2 MdmX conf	FLuc counter
O=C(CCSc1ccc(Cl)c(Cl)c1)NC12CC3CC(CC(C3)C1)C2	-8	-3	-19	-17	-39	-4	.	.
CCN1CCN(c2cc(C)c3cc(NC(=O)c4ccc5c(c4)OCO5)ccc3n2)CC1	-2	-4	71*	-3	-21	-5	50*	84*
COc1cccc(CNC(=O)c2ccc(OCC(=O)N3CCOCC3)c(OC)c2)c1	-4	.	17	-2	-20	.	.	.
CNC(=O)COC(=O)CCC(=O)c1cccs1	20	-2	4	-4	10	-1	.	.
Cc1ccc(N(C)S(=O)(=O)c2cccc(C(=O)N(C)Cc3cnn(-c4ccccc4)c3)c2)cc1	-38	.	66*	6	.	.	47*	96*
N#Cc1ccc(CO/N=C/c2ccccc2)cc1	-15	-2	-10	-9	-95	-3	.	.
O=C(CCl)N1c2ccccc2CCc2ccccc21	-61	1	100*	-4	-10	1	50*	12
Cc1cccc(C)c1OCc1nnc(SCC(=O)Nc2cccc(C(=O)N3CCOCC3)c2)n1C	2	0	53*	2	1	-3	7	.
Cc1cc(O)c(C)c(O)c1/C=N/NC(=O)c1cccnc1	-3	-3	57*	35	69*	-4	45*	69*
O=C1/C(=C/c2ccccc2O)SC(=S)N1Cc1cccnc1	8	-2	73*	9	-34	-4	5	.
COC(=O)CSc1nc(N)c(C#N)c(-c2ccco2)c1C#N	-40	1	17	-6	1	-4	.	.
CC(C)C(=O)Nc1ccc(C(=O)N/N=C/c2cc(Br)cc(Br)c2O)cc1	-20	-1	66*	5	8	-3	22	.
CCN(CC)c1ccc(/C=N/NC(=S)NCc2ccccc2)c(O)c1	-4	-2	60*	8	51	-3	44*	44*
COc1ccc(C(=O)N=C2SC3CS(=O)(=O)CC3N2Cc2ccc(F)cc2)cc1 (configuration not stated)	-7	-1	51*	-15	23	0	41*	65*
CC(C)N(C(=O)[C@H]1C[C@H](CC(=O)NCCCN(C)C)C(=O)N2CCc3c([nH]c4cc(-c5ccco5)ccc34)[C@]12C)C(C)C	24	.	63*	.	.	.	23	.
COc1ccc(-c2cc(C(=O)N/N=C/c3ccc4c(c3)OCO4)c3ccccc3n2)c(OC)c1	-64	-1	32	-3	32	-4	.	.
CCCC(=O)OC/C(O)=C(\C#N)c1nc2ccccc2[nH]1	16	0	35	5	10	-1	.	.
Cc1ccccc1C(=O)c1cccn1CC(=O)NCc1ccccc1	11	1	-14	-7	-10	-1	.	.
Nc1nonc1-n1nnc(C(=O)N/N=C/c2ccc(OCc3ccc(F)cc3)cc2)c1COc1ccccc1	21	-1	53*	-48	-122	-2	16	.
OCC[C@@H]1C[C@@H](O)[C@H](O)[C@]2(Cc3ccccc3CCO2)O1	16	0	1	-3	6	0	.	.
O=[N+]([O-])c1cc(-c2ncccn2)c([N+](=O)[O-])s1	0	-4	93*	-3	-20	-3	42*	12
Cc1ccn2c(=O)c(C(=O)NC3CCCCC3C)c(O)nc2c1 (configuration not stated)	-21	.	67*	2	3	.	67*	68*
COc1ccc(-c2cccc(-c3cc(=O)oc4cc5c(cc34)OCO5)c2)cc1	-14	.	54*	.	.	.	24	.
COc1ccc(-c2cc(=O)[nH]c3ccccc23)cc1	-1	.	58*	-6	.	.	23	.
CCOC(=O)c1c(NC(=O)CN2CCOCC2)sc2c1CC(C)(C)OC2	7	-3	17	0	26	-3	.	.
SMILES	697 NFkB inh	VIM-2 inhibitor	Mdm2-MdmX inh	Jurkat NFkB inh	aSyn UTR inh	IMP-1 inh	Mdm2 MdmX conf	FLuc counter
O=C(Nc1nc(-c2ccc(Oc3ccccc3)cc2)cs1)C1=COCCO1	-21	-1	23	14	-11	-3	.	.
O=C(Nc1ccc2oc(-c3ccc4ccccc4c3)nc2c1)c1ccc2c(c1)OCCO2	-187	-1	80*	-51	-113	-3	-2	.
O=c1cc(-c2c(F)c(F)c(F)c(F)c2F)oc2c(F)c(F)c(F)c(F)c12	-23	-1	100*	15	-12	0	99*	1
CS(=O)(=O)c1nc(-c2ccc(Br)cc2)cc(-c2ccccc2)c1C#N	22	-1	100*	29	-3	-5	76*	52*
Cc1ccc(Oc2nc3c(C)cccn3c(=O)c2/C=C(\C#N)C(N)=O)cc1	2	2	12	-10	25	-1	.	.
Cc1nc2ccc(-c3nc4ccccc4[nH]3)cc2[nH]1	-103	1	-142	-89	-120	-1	.	.
Cc1cccc(CN2C(=O)c3ccccc3Sc3ccc(C(=O)NCCN4CCOCC4)cc32)c1	24	0	1	0	7	-1	.	.
O=C1CC(=Nc2ccccc2)NN1c1ccccc1	9	-2	58*	-1	-9	-2	1	.
COc1cccc(C2CC(c3c(-c4ccccc4)c4cc(Cl)ccc4[nH]c3=O)=NN2S(C)(=O)=O)c1OC (configuration not stated)	-5	-3	50*	3	30	-1	32	69*
Cc1ncc(CO)c2c1Oc1nc(-c3ccccc3)nc(SCC(=O)N3CCCCC3)c1C2	0	5	63*	17	-4	-1	38	53*
CC(NC(=O)CNC(=O)c1cccs1)c1cccc(C(F)(F)F)c1 (configuration not stated)	5	.	5	-39	.	.	.	.
Cn1c(-c2ccccc2)c(/C=N/NC(=O)c2ccc(O)cc2)c2ccccc21	-42	-3	48	-32	-37	-3	.	.
O=C(/C=C/c1ccco1)NCC1COc2ccccc2O1 (configuration not stated)	9	0	26	1	-31	0	.	.
c1ccc(CCc2nc(-c3ccccc3)no2)cc1	-31	-1	-36	-56	-192	-1	.	.
CCOc1ccc2c(c1)C(C)=CC(C)(C)N2S(=O)(=O)c1ccc(C)cc1	-53	-2	63*	33	103*	-4	61*	121*
Cc1ccc(-c2nnc(CSc3nnc(COc4cccc5ccccc45)n3-c3ccccc3)o2)cc1	2	-2	63*	11	26	-2	32	.
CCC1(c2ccc(F)cc2)NC(=O)N(CC(=O)Nc2ccccc2Cl)C1=O (configuration not stated)	5	-3	-33	20	6	1	.	.
Cc1cc2oc3cc(NCCC4CCCN4C)ccc3c(=O)c2cc1C (configuration not stated)	-70	.	82*	-116	-184	.	-31	.
